“And” between values parts separate entries of the source, which are not always exact repeats. Equal values may be shown once. The source made the active and inactive calls. The calls are words filed in the database; no cut-off is given here. *1 amine or outer side, *2 acyl side, *3 side chain or, on linkers, in order; H or OH if unused. Where a SMILES comes first, the peptide text is derived from it. Bridges are numbered along the chain shown (N, C = ends). [ ]: non-standard residue; d: D form. The star is where a group is joined. X2 = O=C(/C=C/c1csc([C@H](Cc2ccc(O)cc2)N[*:1])n1)[*:2]; X1 = CC[C@H](C)[C@H](N[*:1])C(=O)C(=O)[*:2]; X3 = CC[C@H](C)[C@H](N[*:1])C(O)C(=O)[*:2]; Benzoyl(4-OH) = O=C(c1ccc(O)cc1)*; Cya = N[C@@H](CS(=O)(=O)O)C(=O)O; MeOSuc = COC(=O)CCC(=O)*; Nva = CCC[C@H](N)C(=O)O; Dap = NC[C@H](N)C(=O)O; CH2Cl = ClC*
What was measured:
Mus musculus [1] = test: Antiinflammatory activity against bleomycin-induced acute lung injury C57BL/6 mouse model assessed as reduction in lung edema by measuring reduction in lung wet/dry ratio at 30 mg/kg, ip administered for upto 5 days relative to control; assay type: functional, organism-based; settings: time day <=5
How it was run: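 Same BLM model: C57BL/6J males, intratracheal BLM 4 mg/kg, then 30 mg/kg ip daily up to 5 days in 10% DMSO/90% saline, sacrifice day 6, n = 8 per group. Left lungs were weighed immediately, dried at 78 °C for 48 h to stable weight and reweighed to give the wet/dry ratio. Dead animals were excluded.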

Mus musculus [2] = test: Antiinflammatory activity against bleomycin-induced acute lung injury C57BL/6 mouse model assessed as reduction in inflammatory cell infiltration in lung at 30 mg/kg, ip administered for upto 5 days by HE-staining based assay; assay type: functional, organism-based; settings: time day <=5
How it was run: (§1)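 Male C57BL/6J mice, 8 weeks old, n = 8 per group, anaesthetised with chloral hydrate. ALI was induced by intratracheal BLM 4 mg/kg in 0.1 mL saline; controls received saline. Drug was given at 30 mg/kg ip daily for up to 5 days in 10% DMSO/90% saline (vehicle alone for controls), with sacrifice on day 6. Right lungs were formalin-fixed, sectioned at 4 μm and HE-stained. A histologist scored three images per lung blind; dead animals were excluded.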

Mus musculus [3] = test: Antiinflammatory activity against bleomycin-induced acute lung injury C57BL/6 mouse model assessed as reduction in pathological changes in lung at 30 mg/kg, ip administered for upto 5 days by HE-staining based assay; assay type: functional, organism-based; settings: time day <=5; how it was run: as §1
[4] = Inhibition of porcine pancreatic elastase incubated for 40 mins in presence of DQ elastin substrate by fluorescence multiwell plate reader; parameters: species or system Sus scrofa
How it was run: (§2)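 Fluorescence elastase assay with DQ elastin substrate at 25 μg/mL and either porcine pancreatic elastase at 0.4 U/mL or human neutrophil elastase at 0.2 U/mL. Enzyme, substrate and increasing inhibitor concentrations were incubated 40 min at rt in the dark, then read at ex 485/em 535 nm. Each experiment was run three times; paired Student's t test against controls.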

Mus musculus [5] = test: Antiinflammatory activity against bleomycin-induced acute lung injury C57BL/6 mouse model assessed as fold reduction in lung edema by measuring thickness of the alveolar deterioration at 30 mg/kg, ip administered for upto 5 days by HE-staining relative to control; assay type: functional; settings: time day <=5
How it was run: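 Male C57BL/6J mice, 8 weeks old, n = 8/group. ALI induced by intratracheal BLM (4 mg/kg, in 0.1 mL saline) under chloral hydrate anaesthesia; sham controls got saline. Drug given ip at 30 mg/kg in 10% DMSO/90% saline daily for up to 5 days. Sacrifice on day 6; right lung formalin-fixed, 4 μm HE sections, three images per lung, blinded histologist scoring; dead animals excluded.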

[6] = Inhibition of elastase (unknown origin); parameters: species or system Homo sapiens
How it was run: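 EnzChek kit, DQ elastin substrate 25 μg/mL with porcine pancreatic elastase 0.4 U/mL or human neutrophil elastase 0.2 U/mL. Increasing inhibitor concentrations, 40 min at room temperature in the dark. Fluorescence read at ex 485/em 535 nm. Three repeats; paired Student's t test against controls.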

[7] = Inhibition of elastase (unknown origin) at 1.25 uM by fluorescence microtiter plate method relative to control; settings: Homo sapiens
How it was run: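 Single-concentration screen: elastin substrate and elastase were incubated with test compounds at 1.25 μM in the EnzChek fluorescence elastase format (40 min, rt). Activity was read against controls, with three repeats.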

Homo sapiens = organism: Homo sapiens; test: Inhibition of elastase (unknown origin) at 2.5 uM by fluorescence microtiter plate method relative to control
How it was run: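 Elastin substrate plus elastase incubated with a single inhibitor level (reference inhibitor MeOSu-AAPV-CMK at 2.5 μM, others at 1.25 μM). EnzChek DQ elastin fluorescence, ex 485/em 535 nm, 40 min at room temperature. Three repeats.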

[8] = Cytotoxicity against human 293T/ACE2 cells assessed as reduction in cell viability upto 100 uM incubated for 24 hrs by CCK-8 assay; assay type: toxicity, cell-based; settings: 293t/ace2, 24 h
How it was run: (§3)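 Cells (ACE2-overexpressing 293T stable line or BEAS-2B lung epithelial) were seeded at 1 × 10^4 per well and left about 12 h to adhere. They were exposed to graded compound concentrations for 24 h. CCK-8 was added and incubated 2 h at 37 °C, then OD450 read. Viability was expressed as percentage; IC50 was computed.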

Neutrophil elastase [9] = biological target: T1, Neutrophil elastase (Homo sapiens, UniProt P08246); test: Inhibition of human neutrophil elastase; how it was run: as §2
T1 sequence (P08246 whole entry): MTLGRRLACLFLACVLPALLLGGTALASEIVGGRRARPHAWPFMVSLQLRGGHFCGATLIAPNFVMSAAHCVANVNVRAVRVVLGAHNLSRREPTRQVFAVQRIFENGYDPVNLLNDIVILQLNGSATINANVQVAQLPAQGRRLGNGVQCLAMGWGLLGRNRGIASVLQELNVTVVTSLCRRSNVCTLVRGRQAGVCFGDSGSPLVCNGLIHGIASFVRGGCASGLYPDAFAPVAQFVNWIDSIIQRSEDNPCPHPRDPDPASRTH

Neutrophil elastase [10] = biological target: T1, Neutrophil elastase; test: Inhibition of human neutrophil elastase incubated for 40 mins in presence of DQ elastin by fluorescence microtiter plate method
BEAS-2B = test: Cytotoxicity against human BEAS-2B cells assessed as reduction in cell viability upto 100 uM incubated for 24 hrs by CCK-8 assay; assay type: toxicity, cell-based; how it was run: as §3

inhibition [7]	SMILES	Activity (Mus musculus [1])	Activity (Mus musculus [2])	Activity (Mus musculus [3])	IC50 [4]	fold change (FC) (Mus musculus [5])	other results
	CC(C)(C)C(=O)Oc1ccc(S(=O)(=O)Nc2ccccc2C(=O)NCC(=O)O)cc1	Active	Active	Active	2960 nM	1	IC50 [6]: 44 nM
46.6%	CCC[C@@H]1NC(=O)[C@@H](NC(=O)[C@H](C)NC(=O)CNC(=O)c2ccc(O[Si](C)(C)C(C)(C)C)cc2)CNC(=O)[C@H](CS(=O)(=O)O)NC(=O)/C=C/c2csc(n2)[C@H](Cc2ccc(O[Si](C)(C)C(C)(C)C)cc2)NC(=O)C(=O)[C@H]([C@@H](C)CC)NC1=O						
	COC(=O)CCC(=O)N[C@@H](C)C(=O)N[C@@H](C)C(=O)N1CCC[C@H]1C(=O)N[C@H](C(=O)CCl)C(C)C (MeOSuc-AAPV-CH2Cl)						inhibition (Homo sapiens): 23.2%
94%	CCC[C@@H]1NC(=O)[C@@H](NC(=O)[C@H](C)NC(=O)CNC(=O)c2ccc(O)cc2)CNC(=O)[C@H](CS(=O)(=O)O)NC(=O)/C=C/c2csc(n2)[C@H](Cc2ccc(O)cc2)NC(=O)C(O)[C@H]([C@@H](C)CC)NC1=O (some centres undefined) ({Benzoyl(4-OH)}-GA[Dap][Nva][X3][X2][Cya]; lactam 3-C)						

SMILES	inhibition [7]	Activity (Mus musculus [1])	Activity (Mus musculus [2])	Activity (Mus musculus [3])	IC50 [4]	fold change (FC) (Mus musculus [5])	other results
CCC[C@@H]1NC(=O)[C@@H](NC(=O)[C@H](C)NC(=O)CNC(=O)c2ccc(O)cc2)CNC(=O)[C@H](CS(=O)(=O)[O-])NC(=O)/C=C/c2csc(n2)[C@H](Cc2ccc(O)cc2)NC(=O)C(=O)[C@H]([C@@H](C)CC)NC1=O.[Na+] ({Benzoyl(4-OH)}-GA[Dap][Nva][X1][X2][Cya]; lactam 3-C)	3.6% and 3.8%	Active	Active	Active	114 nM	1	Activity [8]: Non-Toxic; IC50 (Neutrophil elastase [9]): 0.034 nM; IC50 (Neutrophil elastase [10]): 321 nM; Activity (BEAS-2B): Non-Toxic

— ChEMBL document CHEMBL5038647, “Elastase Inhibitor Cyclotheonellazole A: Total Synthesis and In Vivo Biological Evaluation for Acute Lung Injury” (J Med Chem, 2022)
